Assay results published in ChEMBL document CHEMBL1137710, “Synthesis and in vitro antitumor activity of new quinoxaline derivatives” (2009).

What was measured:
Format in all cases: functional
LOX IMVI = assay: Growth inhibition of human LOXIMVI cells after 48 hrs by sulforhodamine B assay
Method in brief: (§1)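 NCI 60-human-tumor-cell-line panel, with compounds tested over a 5-log dose range. Values are taken from dose-response curves as log10 molar concentrations: GI50 is 50% net growth inhibition, TGI is total growth inhibition, and LC50 is 50% net cell death.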

SK-MEL-28 = assay: Growth inhibition of human SK-MEL-28 cells after 48 hrs by sulforhodamine B assay; settings: SK-MEL-28, 48 h; method in brief: as §1
SF-268 [1] = assay: Anticancer activity against human SF268 cells assessed as cell growth at 100 uM after 48 hrs by sulforhodamine B assay; settings: SF-268, 48 h, read-out: Activity
[2] = Growth inhibition of human Hs 578T cells after 48 hrs by sulforhodamine B assay; method in brief: as §1
DU-145 = assay: Growth inhibition of human DU145 cells after 48 hrs by sulforhodamine B assay; settings: DU-145, 48 h; method in brief: as §1
NCI-H460 [3] = assay: Anticancer activity against human NCI-H460 cells assessed as cell growth at 100 uM after 48 hrs by sulforhodamine B assay; settings: NCI-H460, 48 h, read-out: Activity
MCF7 [4] = assay: Anticancer activity against human MCF7 cells assessed as cell growth at 100 uM after 48 hrs by sulforhodamine B assay; settings: MCF7, 48 h, read-out: Activity
SN12C = assay: Growth inhibition of human SN12C cells after 48 hrs by sulforhodamine B assay
Method in brief: (§2)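 Run in the NCI 60-human-tumour-cell-line panel, tested over a 5-log dose range. Dose–response curves gave three values per cell line, each as a log10 molar concentration: GI50 (50% inhibition of net cell growth), TGI (total inhibition of net growth) and LC50 (50% net cell death). The mean graph midpoint is the arithmetic mean over all lines, with insensitive lines entered at the highest concentration tested.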

SR = assay: Growth inhibition of human SR cells after 48 hrs by sulforhodamine B assay; method in brief: as §2
BT-549 = assay: Growth inhibition of human BT549 cells after 48 hrs by sulforhodamine B assay; settings: BT-549, 48 h; method in brief: as §1
RXF 393 = assay: Growth inhibition of human RXF393 cells after 48 hrs by sulforhodamine B assay; settings: RXF 393, 48 h; method in brief: as §1
PC-3 = assay: Growth inhibition of human PC3 cells after 48 hrs by sulforhodamine B assay; settings: PC-3, 48 h; method in brief: as §1
KM12 = assay: Growth inhibition of human KM12 cells after 48 hrs by sulforhodamine B assay; settings: KM12, 48 h; method in brief: as §1
NCI-H226 = assay: Growth inhibition of human NCI-H226 cells after 48 hrs by sulforhodamine B assay; settings: NCI-H226, 48 h; method in brief: as §1
ACHN = assay: Growth inhibition of human ACHN cells after 48 hrs by sulforhodamine B assay
SNB-75 = assay: Growth inhibition of human SNB75 cells after 48 hrs by sulforhodamine B assay; settings: SNB-75, 48 h; method in brief: as §2
MCF7 [5] = assay: Growth inhibition of human MCF7 cells after 48 hrs by sulforhodamine B assay; settings: MCF7, 48 h; method in brief: as §1
A498 = assay: Growth inhibition of human A498 cells after 48 hrs by sulforhodamine B assay; settings: A498, 48 h; method in brief: as §1
UACC-62 = assay: Growth inhibition of human UACC62 cells after 48 hrs by sulforhodamine B assay; settings: UACC-62, 48 h; method in brief: as §2
EKVX = assay: Growth inhibition of human EKVX cells after 48 hrs by sulforhodamine B assay; method in brief: as §1
HCT-15 = assay: Growth inhibition of human HCT15 cells after 48 hrs by sulforhodamine B assay; settings: HCT-15, 48 h; method in brief: as §1
IGROV-1 = assay: Growth inhibition of human IGROV1 cells after 48 hrs by sulforhodamine B assay; settings: IGROV-1, 48 h; method in brief: as §1
Malme-3M = assay: Growth inhibition of human MALME-3M cells after 48 hrs by sulforhodamine B assay; method in brief: as §1
HOP-92 = assay: Growth inhibition of human HOP92 cells after 48 hrs by sulforhodamine B assay; settings: HOP-92, 48 h; method in brief: as §1
SK-MEL-2 = assay: Growth inhibition of human SK-MEL-2 cells after 48 hrs by sulforhodamine B assay; settings: SK-MEL-2, 48 h; method in brief: as §1
CCRF-CEM = assay: Growth inhibition of human CCRF-CEM cells after 48 hrs by sulforhodamine B assay; method in brief: as §1
SK-MEL-5 = assay: Growth inhibition of human SK-MEL-5 cells after 48 hrs by sulforhodamine B assay; settings: SK-MEL-5, 48 h; method in brief: as §1
NCI-H460 [6] = assay: Growth inhibition of human NCI-H460 cells after 48 hrs by sulforhodamine B assay; settings: NCI-H460, 48 h; method in brief: as §1
SF-268 [7] = assay: Growth inhibition of human SF268 cells after 48 hrs by sulforhodamine B assay; settings: SF-268, 48 h; method in brief: as §1
[8] = read-out: pLC50 (the source's name) (converted)

Structure (SMILES): COc1ccc(CNc2nc3cc(N)cc(N)c3nc2-c2ccccc2)cc1
- GI50 (LOX IMVI): 13.5 µM
- LC50 (LOX IMVI): 55 µM
- TGI (LOX IMVI; read-out: pTGI (converted)): 27.5 µM
- GI50 (SK-MEL-28): 17.4 µM
- CC50 (SK-MEL-28; [8]): 60.3 µM
- TGI (SK-MEL-28; read-out: pTGI (converted)): 32.4 µM
- growth at 100 µM (SF-268 [1]): 0%
- GI50 [2]: 26.9 µM
- CC50 [2, 8]: > 100 µM
- TGI ([2]; read-out: pTGI (converted)): > 100 µM
- GI50 (DU-145): 21.9 µM
- CC50 (DU-145; [8]): > 100 µM
- TGI (DU-145; read-out: pTGI (converted)): 57.5 µM
- growth at 100 µM (NCI-H460 [3]): 0%
- growth at 100 µM (MCF7 [4]): 0%
- GI50 (SN12C): 17 µM
- CC50 (SN12C; [8]): 69.2 µM
- TGI (SN12C; read-out: pTGI (converted)): 34.7 µM
- GI50 (SR): 4.07 µM
- LC50 (concentration giving 50% net cell death) (SR): > 100 µM
- TGI (SR; read-out: pTGI (converted)): > 100 µM
- GI50 (BT-549): 6.46 µM
- CC50 (BT-549; [8]): > 100 µM
- TGI (BT-549; read-out: pTGI (converted)): 30.9 µM
- GI50 (RXF 393): 5.37 µM
- CC50 (RXF 393; [8]): 44.7 µM
- TGI (RXF 393; read-out: pTGI (converted)): 18.2 µM
- GI50 (PC-3): 10.2 µM
- CC50 (PC-3; [8]): 72.4 µM
- TGI (PC-3; read-out: pTGI (converted)): 27.5 µM
- GI50 (KM12): 13.2 µM
- LC50 (50% net cell kill) (KM12): > 100 µM
- TGI (KM12; read-out: pTGI (converted)): 26.3 µM
- GI50 (NCI-H226): 20.4 µM
- LC50 (NCI-H226): > 100 µM
- TGI (NCI-H226; read-out: pTGI (converted)): 70.8 µM
- GI50 (ACHN): 14.8 µM
- CC50 (ACHN; [8]): 75.9 µM
- TGI (ACHN; read-out: pTGI (converted)): 33.9 µM
- LC50 (SNB-75): 72.4 µM
- TGI (SNB-75; read-out: pTGI (converted)): 30.2 µM
- GI50 (MCF7 [5]): 13.2 µM
- CC50 (MCF7 [5]; [8]): 53.7 µM
- TGI (MCF7 [5]; read-out: pTGI (converted)): 26.3 µM
- GI50 (A498): > 100 µM
- CC50 (A498; [8]): > 100 µM
- TGI (A498; read-out: pTGI (converted)): > 100 µM
- GI50 (UACC-62): 14.8 µM
- CC50 (UACC-62; [8]): 58.9 µM
- TGI (UACC-62; read-out: pTGI (converted)): 29.5 µM
- GI50 (EKVX): 14.8 µM
- LC50 (50% net cell kill) (EKVX): 53.7 µM
- TGI (EKVX; read-out: pTGI (converted)): 28.2 µM
- GI50 (HCT-15): 15.8 µM
- LC50 (HCT-15): 75.9 µM
- TGI (HCT-15; read-out: pTGI (converted)): 34.7 µM
- GI50 (IGROV-1): 12.9 µM
- CC50 (IGROV-1; [8]): 56.2 µM
- TGI (IGROV-1; read-out: pTGI (converted)): 26.9 µM
- GI50 (Malme-3M): 10.7 µM
- CC50 (Malme-3M; [8]): 47.9 µM
- TGI (Malme-3M; read-out: pTGI (converted)): 22.4 µM
- GI50 (HOP-92): 12.9 µM
- LC50 (50% net cell death) (HOP-92): > 100 µM
- TGI (HOP-92; read-out: pTGI (converted)): 37.2 µM
- GI50 (SK-MEL-2): 14.8 µM
- CC50 (SK-MEL-2; [8]): 57.5 µM
- TGI (SK-MEL-2; read-out: pTGI (converted)): 28.8 µM
- GI50 (CCRF-CEM): 3.39 µM
- LC50 (CCRF-CEM): > 100 µM
- TGI (CCRF-CEM; read-out: pTGI (converted)): 64.6 µM
- GI50 (SK-MEL-5): 17.8 µM
- CC50 (SK-MEL-5; [8]): 56.2 µM
- TGI (SK-MEL-5; read-out: pTGI (converted)): 31.6 µM
- GI50 (NCI-H460 [6]): 20.4 µM
- LC50 (50% net cell kill) (NCI-H460 [6]): > 100 µM
- TGI (NCI-H460 [6]; read-out: pTGI (converted)): 47.9 µM
- GI50 (SF-268 [7]): 9.77 µM
- LC50 (SF-268 [7]): 49 µM
- TGI (SF-268 [7]; read-out: pTGI (converted)): 21.9 µM
